Measurements: ChEMBL document CHEMBL1142289, “Discovery of sulfonylalkylamides: A new class of orally active factor Xa inhibitors” (Bioorg Med Chem, 2008)
Each block holds one compound with its values, some of them ahead of it.

Legend:
Coagulation factor X = Coagulation factor X (Homo sapiens, UniProt P00742); experiment: Inhibition of human factor 10a
Summary of the method: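 Human FXa was preincubated with compound in DMSO; 3 mM chromogenic substrate (stock) was added for 10 min at 37 °C. Inhibition was computed against DMSO control, with IC50 from least-squares regression; duplicate means.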

Plasma [1] = experiment: Anticoagulant potency in human plasma assessed as concentration required to double prothrombin time after 4 mins; type: functional
Summary of the method: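 Human normal plasma was preincubated with compound in DMSO at 37 °C for 4 min. Clotting was started with thromboplastin and PT was timed on an automatic coagulometer. Prolongation was referenced to DMSO vehicle, and PT2 (clotting-time doubling concentration) was obtained from a least-squares regression line. Duplicate measurements, averaged.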

Plasma [2] = experiment: Anticoagulant potency in mouse plasma assessed as concentration required to double prothrombin time after 4 mins; type: functional
Mus musculus = experiment: Ex vivo anticoagulant potency in ICR mouse blood at 30 mg/kg, po after 1 hr expressed as ratio of prothrombin time in drug treated animal to control; type: functional
Summary of the method: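 Male ICR mice (30-35 g), fasted >12 h, received compound orally at 30 mg/kg as a suspension in 0.5% methylcellulose; controls got vehicle alone (n = 3-5). Aortic blood was taken at 1 h under pentobarbital into 3.8% citrate (9:1). Platelet-poor plasma (1000g, 10 min) was preincubated 4 min at 37 °C, then thromboplastin added. Clotting time expressed as ratio versus control.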

CYP3A4 = CYP3A4 (Homo sapiens, UniProt P08684); experiment: Inhibition of human CYP3A4 at 1 uM by spectrofluorimeter; type: ADME
Chain of CYP3A4 (P08684 whole entry): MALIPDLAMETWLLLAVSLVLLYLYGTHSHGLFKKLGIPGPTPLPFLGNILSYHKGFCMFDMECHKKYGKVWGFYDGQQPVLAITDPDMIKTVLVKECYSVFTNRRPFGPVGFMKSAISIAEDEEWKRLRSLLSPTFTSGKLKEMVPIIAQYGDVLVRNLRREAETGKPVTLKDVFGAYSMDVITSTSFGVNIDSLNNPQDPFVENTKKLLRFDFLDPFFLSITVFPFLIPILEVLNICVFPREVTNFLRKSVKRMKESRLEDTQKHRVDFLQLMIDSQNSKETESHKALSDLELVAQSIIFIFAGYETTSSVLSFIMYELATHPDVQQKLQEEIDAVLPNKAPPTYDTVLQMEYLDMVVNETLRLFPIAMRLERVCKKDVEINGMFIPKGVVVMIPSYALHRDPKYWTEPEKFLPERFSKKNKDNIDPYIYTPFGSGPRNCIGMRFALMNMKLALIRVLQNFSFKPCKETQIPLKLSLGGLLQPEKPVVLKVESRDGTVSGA
Summary of the method: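 Microsomes from CYP3A4-expressing insect cells were incubated with 40 µM 7-benzyloxyquinoline and 1 µM test compound. Metabolite formed was quantified with a spectrofluorometer.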

Prothrombin = Prothrombin (Homo sapiens, UniProt P00734); experiment: Inhibition of human thrombin
Summary of the method: (§1)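 Chromogenic assays at 37 °C. Final enzyme levels: thrombin 0.080 U/mL, trypsin 0.040 µg/mL, plasmin 0.040 U/mL, kallikrein 0.020 U/mL, t-PA 4000 U/mL. Compound was preincubated with enzyme in buffer for 30 min, then substrate added and p-nitroanilide release monitored continuously for 5 min at 405 nm. Ki taken from Lineweaver–Burk plots across substrate concentrations.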

Plasma kallikrein = Plasma kallikrein (Homo sapiens, UniProt P03952); experiment: Inhibition of human kallikrein; summary of the method: as §1
Chain of Plasma kallikrein (P03952 20-390 limits assumed): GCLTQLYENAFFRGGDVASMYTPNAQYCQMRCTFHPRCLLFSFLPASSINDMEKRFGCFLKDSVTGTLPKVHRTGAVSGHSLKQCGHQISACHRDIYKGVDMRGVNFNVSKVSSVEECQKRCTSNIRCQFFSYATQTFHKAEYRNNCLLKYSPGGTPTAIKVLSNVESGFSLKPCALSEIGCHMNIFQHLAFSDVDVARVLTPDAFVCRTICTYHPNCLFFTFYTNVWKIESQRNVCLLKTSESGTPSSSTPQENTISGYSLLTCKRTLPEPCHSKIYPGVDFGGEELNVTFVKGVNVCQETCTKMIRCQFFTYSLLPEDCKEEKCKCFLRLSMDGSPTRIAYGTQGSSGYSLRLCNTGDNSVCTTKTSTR
Chain of Plasma kallikrein (P03952 391-638 limits assumed): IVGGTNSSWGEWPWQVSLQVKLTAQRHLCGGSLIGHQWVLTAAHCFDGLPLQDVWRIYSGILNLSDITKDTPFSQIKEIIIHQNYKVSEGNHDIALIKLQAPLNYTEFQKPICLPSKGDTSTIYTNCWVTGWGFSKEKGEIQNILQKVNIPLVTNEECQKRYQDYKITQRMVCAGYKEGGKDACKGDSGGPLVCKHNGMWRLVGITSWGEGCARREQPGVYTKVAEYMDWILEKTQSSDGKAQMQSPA

Trypsin = Trypsin (Homo sapiens, UniProt P07477+P07478+P35030); experiment: Inhibition of human trypsin; type: protein assay; summary of the method: as §1
Plasminogen = Plasminogen (Homo sapiens, UniProt P00747); experiment: Inhibition of human plasmin; summary of the method: as §1
Chain of Plasminogen (P00747 97-580 limits assumed): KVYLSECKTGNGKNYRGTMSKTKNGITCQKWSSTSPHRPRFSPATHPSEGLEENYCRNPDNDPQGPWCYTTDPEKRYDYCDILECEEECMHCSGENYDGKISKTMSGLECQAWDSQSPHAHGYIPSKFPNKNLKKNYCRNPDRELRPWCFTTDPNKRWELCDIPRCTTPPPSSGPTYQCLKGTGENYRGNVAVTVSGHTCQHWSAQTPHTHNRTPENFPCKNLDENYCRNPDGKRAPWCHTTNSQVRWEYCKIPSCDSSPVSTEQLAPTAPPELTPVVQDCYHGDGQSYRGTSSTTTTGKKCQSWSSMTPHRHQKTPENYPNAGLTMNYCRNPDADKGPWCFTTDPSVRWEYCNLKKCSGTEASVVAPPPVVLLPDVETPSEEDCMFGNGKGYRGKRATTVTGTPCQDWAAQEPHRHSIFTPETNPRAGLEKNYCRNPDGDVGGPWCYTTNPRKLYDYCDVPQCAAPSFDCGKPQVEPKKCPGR
Chain of Plasminogen (P00747 581-810 limits assumed): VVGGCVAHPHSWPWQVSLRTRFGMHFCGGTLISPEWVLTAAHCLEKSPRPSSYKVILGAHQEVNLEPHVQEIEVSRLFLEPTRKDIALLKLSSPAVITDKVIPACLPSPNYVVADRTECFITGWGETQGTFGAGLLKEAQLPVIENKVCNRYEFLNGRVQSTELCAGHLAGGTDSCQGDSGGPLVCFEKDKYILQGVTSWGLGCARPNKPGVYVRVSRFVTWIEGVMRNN

[3] = biological target: Tissue-type plasminogen activator (Homo sapiens, UniProt P00750); experiment: Inhibition of human tPA; summary of the method: as §1
Chain of Tissue-type plasminogen activator (P00750 whole entry): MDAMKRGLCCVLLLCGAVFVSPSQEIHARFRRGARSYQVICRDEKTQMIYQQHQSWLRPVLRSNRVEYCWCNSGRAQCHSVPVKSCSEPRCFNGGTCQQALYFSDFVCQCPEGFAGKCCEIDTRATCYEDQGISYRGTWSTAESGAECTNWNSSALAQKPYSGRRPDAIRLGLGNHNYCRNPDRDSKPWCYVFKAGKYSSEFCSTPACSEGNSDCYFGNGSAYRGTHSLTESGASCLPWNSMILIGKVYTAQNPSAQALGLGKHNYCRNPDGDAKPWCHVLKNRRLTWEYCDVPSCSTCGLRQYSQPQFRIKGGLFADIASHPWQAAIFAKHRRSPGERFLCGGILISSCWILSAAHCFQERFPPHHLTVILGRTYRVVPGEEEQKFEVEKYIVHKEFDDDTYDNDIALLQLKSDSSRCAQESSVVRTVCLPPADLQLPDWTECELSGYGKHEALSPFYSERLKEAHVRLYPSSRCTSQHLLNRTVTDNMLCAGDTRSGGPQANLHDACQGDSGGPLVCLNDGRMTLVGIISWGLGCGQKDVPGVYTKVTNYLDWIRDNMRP

[4] = Drug concentration in cynomolgus monkey at 1 mg/kg, iv after 5 mins; type: ADME, organism-based, Macaca fascicularis; design: dose 1 mg/kg, route intravenous; details: in vivo, read-out: Activity
Summary of the method: (§2)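 Male cynomolgus monkeys (n = 3), fasted; dosed iv (1 mg/kg in DMA/PEG400) or po (1 mg/kg, 0.5% methylcellulose suspension). Femoral vein blood drawn up to 24 h; plasma deproteinized with acetonitrile, diluted with 0.01 M ammonium formate pH 3.0, and analysed by LC/MS/MS (ODS column, positive ion turbo ionspray). Values given as mean ± SD of three determinations.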

Cynomolgus monkey [5] = experiment: AUC in cynomolgus monkey at 1 mg/kg, iv; type: ADME, organism-based, Macaca fascicularis, Plasma; design: dose 1 mg/kg, route intravenous; details: in vivo; summary of the method: as §2
[6] = Mean residence time in cynomolgus monkey at 1 mg/kg, iv; type: ADME, organism-based, Macaca fascicularis; design: dose 1 mg/kg, route intravenous; details: in vivo; summary of the method: as §2
[7] = Volume of distribution at steady state in cynomolgus monkey at 1 mg/kg, iv; type: ADME, organism-based, Macaca fascicularis; design: dose 1 mg/kg, route intravenous; details: in vivo, read-out: Vdss; summary of the method: as §2
[8] = Total clearance in cynomolgus monkey at 1 mg/kg, iv; type: ADME, organism-based, Macaca fascicularis; design: dose 1 mg/kg, route intravenous; details: in vivo; summary of the method: as §2
[9] = Cmax in cynomolgus monkey at 1 mg/kg, po; type: ADME, organism-based, Macaca fascicularis; design: dose 1 mg/kg, route oral; details: in vivo; summary of the method: as §2
[10] = Tmax in cynomolgus monkey at 1 mg/kg, po; type: ADME, organism-based, Macaca fascicularis; design: dose 1 mg/kg, route oral; details: in vivo; summary of the method: as §2
[11] = AUC in cynomolgus monkey at 1 mg/kg, po; type: ADME, organism-based, Macaca fascicularis; design: dose 1 mg/kg, route oral; details: plasma; summary of the method: as §2
[12] = Mean residence time in cynomolgus monkey at 1 mg/kg, po; type: ADME, organism-based, Macaca fascicularis; design: dose 1 mg/kg, route oral; details: in vivo; summary of the method: as §2
[13] = Oral bioavailability in cynomolgus monkey at 1 mg/kg; type: ADME, organism-based, Macaca fascicularis; details: in vivo; summary of the method: as §2
Cynomolgus monkey [14] = experiment: Ex vivo anticoagulant potency in cynomolgus monkey blood assessed as prothrombin time prolongation at 3 mg/kg, po after 0.5 hr; type: functional, Macaca fascicularis
Summary of the method: (§3)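 Male cynomolgus monkeys (3.5-4 kg), fasted >12 h, n = 3, given 3 mg/kg orally. Femoral vein blood was drawn into 3.8% citrate (9:1) at intervals, spun at 1000g for 10 min to platelet-poor plasma, and PT measured with thromboplastin on a coagulometer. Results are % of basal value, mean ± SEM.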

Cynomolgus monkey [15] = experiment: Ex vivo anticoagulant potency in cynomolgus monkey blood assessed as prothrombin time prolongation at 3 mg/kg, po after 1 hr; type: functional, Macaca fascicularis; summary of the method: as §3
Cynomolgus monkey [16] = experiment: Ex vivo anticoagulant potency in cynomolgus monkey blood assessed as prothrombin time prolongation at 3 mg/kg, po after 2 hrs; type: functional, Macaca fascicularis; summary of the method: as §3
Cynomolgus monkey [17] = experiment: Ex vivo anticoagulant potency in cynomolgus monkey blood assessed as prothrombin time prolongation at 3 mg/kg, po after 4 hrs; type: functional, Macaca fascicularis; summary of the method: as §3
Cynomolgus monkey [18] = experiment: Ex vivo anticoagulant potency in cynomolgus monkey blood assessed as prothrombin time prolongation at 3 mg/kg, po after 8 hrs; type: functional, Macaca fascicularis; summary of the method: as §3
Plasma [19] = experiment: Anticoagulant potency in cynomolgus monkey plasma assessed as concentration required to double prothrombin time; type: functional, Macaca fascicularis

Chain of Coagulation factor X (P00742 41-179 limits assumed): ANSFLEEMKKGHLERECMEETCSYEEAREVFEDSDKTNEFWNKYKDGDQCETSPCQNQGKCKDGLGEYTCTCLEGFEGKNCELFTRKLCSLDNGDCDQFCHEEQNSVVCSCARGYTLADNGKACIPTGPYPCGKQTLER
Chain of Coagulation factor X (P00742 235-488 limits assumed): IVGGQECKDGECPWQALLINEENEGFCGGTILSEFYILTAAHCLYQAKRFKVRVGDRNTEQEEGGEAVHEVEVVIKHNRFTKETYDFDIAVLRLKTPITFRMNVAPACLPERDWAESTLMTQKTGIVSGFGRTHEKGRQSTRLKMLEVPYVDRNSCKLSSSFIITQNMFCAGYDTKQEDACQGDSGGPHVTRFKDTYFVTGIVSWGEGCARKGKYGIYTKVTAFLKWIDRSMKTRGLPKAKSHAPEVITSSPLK

IC50 (Coagulation factor X): 140 nM
SMILES: CN(C(=O)CCCS(=O)(=O)c1ccc2cc(Cl)ccc2c1)C1CCN(c2ccncc2)CC1

inhibition at 1 µM (CYP3A4): 40%
SMILES: Cc1cc(N2CCC(N(C)C(=O)CCS(=O)(=O)c3ccc4cc(Cl)ccc4c3)CC2)cc(C)n1
Activity (Plasma [1]): 1.6 µM | Activity (Plasma [2]): 4.1 µM | Ratio (Mus musculus): 1.3

IC50 (Coagulation factor X): 470 nM
SMILES: O=C(NCCCS(=O)(=O)c1ccc2cc(Cl)ccc2c1)C1CCN(c2ccncc2)CC1

IC50 (Coagulation factor X): 60 nM
SMILES: CCOC(=O)CN(C(=O)CCS(=O)(=O)c1ccc2cc(Cl)ccc2c1)C1CCN(c2ccncc2)CC1
Activity (Plasma [1]): 1.1 µM | Activity (Plasma [2]): 10 µM | Ratio (Mus musculus): 1.1

IC50 (Coagulation factor X): 120 nM
SMILES: NC(=O)CN(CCCS(=O)(=O)c1ccc2cc(Cl)ccc2c1)C(=O)C1CCN(c2ccncc2)CC1
Activity (Plasma [1]): 2.1 µM

IC50 (Coagulation factor X): 61 nM | Ki (Coagulation factor X): 15 nM | inhibition at 1 µM (CYP3A4): 40% | Ki (Prothrombin): 7500 nM | Ki (Plasma kallikrein): 3000 nM | Ki (Trypsin): > 200000 nM | Ki (Plasminogen): > 200000 nM | Ki [3]: 67000 nM | concentration at 5 min [4]: 565 ng/mL | AUC (Cynomolgus monkey [5]): 1580 ng·h/mL | MRT [6]: 4.54 h | Vd [7]: 3.29 L/kg | clearance [8]: 12.2 mL/min/kg | Cmax [9]: 134 ng/mL | Tmax [10]: 2 h | AUC [11]: 1030 ng·h/mL | MRT [12]: 6.6 h | bioavailability [13]: 66.7%
SMILES: Cc1cc(N2CCC(N(C)C(=O)CCS(=O)(=O)c3ccc4cc(Cl)ccc4c3)CC2)ccn1
Activity (Plasma [1]): 1.6 µM | Activity (Plasma [2]): 4.8 µM | Ratio (Mus musculus): 1.6 | Activity (Cynomolgus monkey [14]): 142% | Activity (Cynomolgus monkey [15]): 133.6% | Activity (Cynomolgus monkey [16]): 146.9% | Activity (Cynomolgus monkey [17]): 144.6% | Activity (Cynomolgus monkey [18]): 117.7% | Activity (Plasma [19]): 1.1 µM

IC50 (Coagulation factor X): 50 nM | inhibition at 1 µM (CYP3A4): 81%
SMILES: CN(C(=O)CCS(=O)(=O)c1ccc2cc(Cl)ccc2c1)C1CCN(c2ccncc2)CC1
Activity (Plasma [1]): 1 µM | Activity (Plasma [2]): 8 µM | Ratio (Mus musculus): 1.6

IC50 (Coagulation factor X): 54 nM
SMILES: O=C(O)CN(CCCS(=O)(=O)c1ccc2cc(Cl)ccc2c1)C(=O)C1CCN(c2ccncc2)CC1
Activity (Plasma [1]): 1.8 µM | Activity (Plasma [2]): 14 µM | Ratio (Mus musculus): 1

IC50 (Coagulation factor X): 720 nM
SMILES: CN(C(=O)CS(=O)(=O)c1ccc2cc(Cl)ccc2c1)C1CCN(c2ccncc2)CC1

IC50 (Coagulation factor X): 79 nM | inhibition at 1 µM (CYP3A4): 49%
SMILES: CN(C(=O)CCS(=O)(=O)c1ccc2cc(Cl)ccc2c1)C1CCN(c2ccnc(N)c2)CC1
Activity (Plasma [1]): 3.6 µM

IC50 (Coagulation factor X): 250 nM
SMILES: CC(C)N(CCCS(=O)(=O)c1ccc2cc(Cl)ccc2c1)C(=O)C1CCN(c2ccncc2)CC1
Activity (Plasma [1]): 8.4 µM

IC50 (Coagulation factor X): 160 nM
SMILES: O=C(CCS(=O)(=O)c1ccc2cc(Cl)ccc2c1)N1CCN(c2ccncc2)CC1

IC50 (Coagulation factor X): 720 nM
SMILES: Cc1ccc2cc(S(=O)(=O)CCC(=O)N(C)C3CCN(c4ccnc(C)c4)CC3)ccc2c1

IC50 (Coagulation factor X): 64 nM
SMILES: CCOC(=O)CN(CCCS(=O)(=O)c1ccc2cc(Cl)ccc2c1)C(=O)C1CCN(c2ccncc2)CC1
Activity (Plasma [1]): 1.9 µM | Activity (Plasma [2]): 11 µM | Ratio (Mus musculus): 1

IC50 (Coagulation factor X): > 5000 nM
SMILES: Cc1cc(N2CCC(N(C)C(=O)CCS(=O)(=O)c3cc4cc(Cl)ccc4s3)CC2)ccn1

SMILES: CCOC(=O)CCN(C(=O)CCS(=O)(=O)c1ccc2cc(Cl)ccc2c1)C1CCN(c2ccncc2)CC1
Activity (Plasma [1]): 0.85 µM | Activity (Plasma [2]): 14 µM | Ratio (Mus musculus): 1

IC50 (Coagulation factor X): 33 nM
SMILES: O=C(C1CCN(c2ccncc2)CC1)N1CCN(S(=O)(=O)c2ccc3cc(Cl)ccc3c2)CC1

IC50 (Coagulation factor X): > 5000 nM
SMILES: Cc1cc(N2CCC(N(C)C(=O)CCS(=O)(=O)c3ccc4c(Cl)cccc4c3)CC2)ccn1

SMILES: CN(CCCS(=O)(=O)c1ccc2cc(Cl)ccc2c1)C(=O)C1CCN(c2ccncc2)CC1
Activity (Plasma [1]): 1.7 µM | Activity (Plasma [2]): 17 µM | Ratio (Mus musculus): 1.3

IC50 (Coagulation factor X): > 5000 nM
SMILES: Cc1cc(N2CCC(N(C)C(=O)CCS(=O)(=O)c3cc4ccc(Cl)cc4s3)CC2)ccn1

IC50 (Coagulation factor X): 110 nM | inhibition at 1 µM (CYP3A4): 21%
SMILES: CN(C(=O)CCS(=O)(=O)c1ccc2cc(Cl)ccc2c1)C1CCN(c2ccnc(CO)c2)CC1
Activity (Plasma [1]): 1.5 µM | Activity (Plasma [2]): 6.4 µM | Ratio (Mus musculus): 1.1

IC50 (Coagulation factor X): 120 nM
SMILES: CCN(CCCS(=O)(=O)c1ccc2cc(Cl)ccc2c1)C(=O)C1CCN(c2ccncc2)CC1
Activity (Plasma [1]): 3.2 µM

IC50 (Coagulation factor X): 95 nM
SMILES: NCCN(C(=O)CCS(=O)(=O)c1ccc2cc(Cl)ccc2c1)C1CCN(c2ccncc2)CC1
Activity (Plasma [1]): 0.63 µM | Activity (Plasma [2]): 8.6 µM | Ratio (Mus musculus): 1

SMILES: CC(=N)N1CC[C@H](Oc2ccc([C@H](Cc3ccc4ccc(C(=N)N)cc4c3)C(=O)O)cc2)C1 [DX-9065A]
Activity (Plasma [1]): 0.69 µM | Activity (Plasma [2]): 6.8 µM

IC50 (Coagulation factor X): 840 nM
SMILES: CN(CCS(=O)(=O)c1ccc2cc(Cl)ccc2c1)C(=O)C1CCN(c2ccncc2)CC1

IC50 (Coagulation factor X): > 5000 nM
SMILES: Cc1cc(N2CCC(N(C)C(=O)CCS(=O)(=O)c3ccc4ccc(Cl)cc4c3)CC2)ccn1
